Only some compounds are listed: those with a hit (about 2.2% of all), similar ones and a draw of the others.
CAL PDZ FP-1: inhibitors of human CAL PDZ peptide binding; Q9HD26; AID 504414; actives 0.02% (n = 330,000); purified CAL PDZ, TMR-peptide fluorescence polarization, 1 h; inhibition, % at 20 µM;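 active = highest replicate inhibition of at least 40%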
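material = purified tagged CAL PDZ domain construct (CerCALP) | buffer or medium = sodium phosphate/NaCl buffer pH 7.4 with TCEP, IgG, Thesit | reagent = TMR-labelled reporter peptide T*-PRC34 bound in PDZ groove | incubation = 1 h room-temperature incubation prior to read | measured by = fluorescence polarization (mP) | evaluation = percent inhibition from loss of millipolarization | control set = unlabelled peptide and DMSO controls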
dFosB act: activators of mouse delta FosB homodimer; P13346; purified delta FosB, TAMRA-CDK5 oligo fluorescence polarization; percent of positive-control signal above neutral wells; activation, % at 25 µM; actives 0.99% (n = 340,000);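 active = mean activation above about 17%, with every replicate also reaching it, limit read from the data, passing the limit was not always enough; inconclusive = only one of the two conditions met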
Target sequence (P13346 whole entry, looked up): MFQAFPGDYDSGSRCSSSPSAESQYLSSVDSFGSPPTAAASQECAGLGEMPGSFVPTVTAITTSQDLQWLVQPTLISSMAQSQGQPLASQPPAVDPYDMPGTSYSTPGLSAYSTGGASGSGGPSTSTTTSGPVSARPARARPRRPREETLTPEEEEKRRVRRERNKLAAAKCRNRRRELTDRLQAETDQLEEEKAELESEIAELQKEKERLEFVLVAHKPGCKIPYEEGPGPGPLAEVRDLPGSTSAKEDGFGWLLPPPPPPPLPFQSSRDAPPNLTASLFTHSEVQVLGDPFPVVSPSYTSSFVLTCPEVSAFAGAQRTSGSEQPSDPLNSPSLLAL
Dyrk1A ADPGlo: Dyrk1A (rat) kinase inhibition | Q63470 | ADP-Glo luminescence, NFATc1 peptide | inhibition, % at 12.5 µM | actives 0.43% (n = 310,000) | AID 504441; in the data active = inhibition above about 50%
Rtt109 HAT inh: C. albicans Rtt109 histone acetyltransferase inhibition. Q5AAJ8. purified Rtt109/Vps75, ThioGlo CoA-SH fluorescence, 4 h. inhibition, % at 34.9 µM. actives 0.16% (n = 330,000). AID 540336;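 active = inhibition of at least 50% in every replicate; inconclusive = best replicate reaches 50% inhibition but some replicates fall short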
Target sequence (Q5AAJ8 whole entry, looked up): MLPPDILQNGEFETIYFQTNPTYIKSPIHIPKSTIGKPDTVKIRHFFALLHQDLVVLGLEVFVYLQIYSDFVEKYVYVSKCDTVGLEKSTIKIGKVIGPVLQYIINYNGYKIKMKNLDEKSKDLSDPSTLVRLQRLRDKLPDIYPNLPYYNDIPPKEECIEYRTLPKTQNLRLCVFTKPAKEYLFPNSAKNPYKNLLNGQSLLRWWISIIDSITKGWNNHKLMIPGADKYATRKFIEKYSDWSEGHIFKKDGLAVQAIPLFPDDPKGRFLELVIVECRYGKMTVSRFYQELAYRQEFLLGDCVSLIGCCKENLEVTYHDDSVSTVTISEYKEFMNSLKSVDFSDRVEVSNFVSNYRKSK
CDK5 p35 inh: blocks human CDK5/p35 kinase activity. Recombinant CDK5/p35, ADP-Glo luminescence, 60 min. inhibition, % at 10 µM. actives 0.01% (n = 330,000). AID 488839;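 active = highest replicate inhibition of at least 50% and at least 75% of replicates reaching 50%; inconclusive = only one of the two criteria met; inactive = both criteria failed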
CAL PDZ FP-2: inhibitors of human CAL PDZ peptide binding | purified CAL PDZ, TMR-peptide fluorescence polarization, 1 h | inhibition, % at 24.9 µM | actives 0.92% (n = 300,000);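 active = mean inhibition of at least 30% with at least half of replicates also reaching 30%; inconclusive = no clear call, values can overlap the other calls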
Large screens that a line does not name were inactive.

COc1cccc(C2(O)CCN(C(=O)C(C)C)CC2)c1	CAL PDZ FP-2 60
CCOc1cc(C(C(=O)NCC2CCCO2)N(C(=O)Cn2nnc3ccccc32)c2ccccc2C)ccc1O (stereo not given)	CAL PDZ FP-2 50
COC(=O)C(NNc1ccccc1)(NC(=O)c1cccc(F)c1)C(F)(F)F (stereo not given)	CAL PDZ FP-2 50
Cn1cc(C(=O)C(=O)N2CCCc3ccccc32)c2ccccc21	CAL PDZ FP-2 34.1
Cc1cccc(C(=O)N2CCc3cc(-c4csc(NC(=O)CN5CCCC5)n4)ccc32)c1	dFosB act 37
Cn1nnnc1SCCOc1ccc(C#N)cc1	none (no result: CAL PDZ FP-1)
Nc1nc(Nc2cccc(Cl)c2)nc(NCCO)c1[N+](=O)[O-]	CDK5 p35 inh 58 (no result: CAL PDZ FP-2)
Cc1ccc2sc(N(CCCN(C)C)C(=O)c3ccc(S(=O)(=O)N4CCc5ccccc5C4)cc3)nc2c1C	dFosB act 38.1 (no result: CAL PDZ FP-2)
CC1(C)NC(=O)N(CC(O)CN(c2cccc([N+](=O)[O-])c2)S(=O)(=O)c2ccccc2)C1=O (stereo not given)	none
S=C(Nc1cccnc1)NC1CC2CCC1C2 (stereo not given)	CAL PDZ FP-2 38
CNC(=S)N/N=C/c1c(Cl)cccc1Cl	none
CCOC(=O)c1c(NC(=O)COC(=O)c2ccncc2)sc(C)c1C	none (no result: Dyrk1A ADPGlo)
COc1ccc2c(c1C)CCC(C)(C#N)C2=O (stereo not given)	none
OC(COc1ccccc1F)CN1CCC(Cc2ccccc2)CC1 (stereo not given)	none
CCc1ccc(-c2nc(SCC(=O)c3c(N)n(C4CC4)c(=O)[nH]c3=O)n[nH]2)cc1	dFosB act 41.8 (no result: Dyrk1A ADPGlo)
CCOC(=O)Cn1c(=O)cc(C)c2ccccc21	none
CCOc1ccccc1NC(=O)C1CCN(C(=O)Cc2ccccc2)CC1	CAL PDZ FP-2 56
O=C1CCc2cc(S(=O)(=O)N3CCN(c4ccccc4F)CC3)ccc2N1	none
COCCn1c(=S)[nH]c2cc(C(=O)N3CCc4ccccc43)ccc2c1=O	none
CN(C)CCCn1c2c3ccccc3ccc2c2oc(=O)c3ccccc3c21	dFosB act 73
O=C(Nc1ccc(F)cc1F)c1ccc(S(=O)(=O)NCc2ccco2)cc1	CAL PDZ FP-2 47.7
CCOC(=O)C1=C(C)NC(C)=C(C(=O)OCC)C1c1ccco1	none (no result: CAL PDZ FP-2)
O=C(C[n+]1ccc(/C=N/O)cc1)NC1CCCCC1	none
COc1ccc(NC(=O)CN(C)C(=O)COc2ccccc2Cc2ccccc2)cc1	none (no result: Dyrk1A ADPGlo)
Oc1cccc(Nc2nc(O)c(/C=C3\C=Nc4ccccc43)s2)c1	dFosB act 52.8
CCOC(=O)c1cnc(SCC(=O)Nc2cc(OC)cc(OC)c2)nc1N	none (no result: Rtt109 HAT inh)
CCN(CC)CCNS(=O)(=O)c1ccc(Cl)cc1	none
COc1cccc(Cn2nnc(C(=O)Nc3ccc(C)cc3)c2N)c1	dFosB act 16.5
COc1ccc(C(=O)C(CCC(CNC(C)(C)C)C(=O)c2ccc(OC)cc2)CNC(C)(C)C)cc1 (stereo not given)	Rtt109 HAT inh 62
COc1ccccc1Cc1nnc(NC(=O)C2CCN(C(=O)c3ccco3)CC2)s1	none
COCCNC(=S)Nc1cc2oc3ccccc3c2cc1OC	CAL PDZ FP-2 31.3 (no result: Dyrk1A ADPGlo)
CCOc1ccc(C(=O)NNC(=O)CNC(=O)c2ccc(C)s2)cc1OC	none
Oc1cc(Nc2ccncc2)cc2cccnc12	none
C=CCc1cccc(/C=N/NC(=O)c2ccc3nc[nH]c3c2)c1O	dFosB act 19
Cc1csc(NC(CO)c2nc3ccccc3n2CCOCCO)n1 (stereo not given)	none
CCN(CC(=O)Nc1ccc(OC)cc1)CC(=O)Nc1cccc(C#N)c1	none
CCN1CCN(c2ccc(S(=O)(=O)N3CCCCC3)cc2NC(=O)c2cccc(C(F)(F)F)c2)CC1	dFosB act 20.9 (no result: CAL PDZ FP-2)
O=c1c2cc(Br)ccc2[nH]c(=S)n1Cc1cccnc1	dFosB act 42.9 (no result: Rtt109 HAT inh)
Cc1noc(C)c1S(=O)(=O)N(CC(=O)NCc1ccc(F)cc1)c1ccc(C(C)C)cc1	CAL PDZ FP-2 44
COc1ccc(OCC(=O)Nc2ccc3c(c2)nc(CN2CCCC2)n3C)cc1	CAL PDZ FP-2 58.1
Nc1ccccc1SC1CC(=O)N(c2ccc3c(c2)OCCO3)C1=O (stereo not given)	none
CCOC(=O)n1cc(C(=O)c2ccccc2O)cn1	none
NC(=O)C1CCN(S(=O)(=O)c2cc3c4c(c2)CCN4C(=O)CC3)CC1	none
CC[C@@H](C)[C@H](N)C(=O)NC[C@H]1O[C@@H](n2cnc3c(N)ncnc32)[C@H](O)[C@@H]1O	none (no result: Dyrk1A ADPGlo)
O=C(NC1CCCCC1)C(c1ccc(O)c(O)c1)N(C(=O)Cn1nnc2ccccc21)c1cccc(O)c1 (stereo not given)	dFosB act 32
O=c1c2ccccc2[nH]c(=S)n1Cc1cccnc1	none
Cc1ccc(N2CCN(S(=O)(=O)c3ccc(-n4cnnn4)cc3)CC2)c(C)c1	CAL PDZ FP-2 79
COc1ccc(NC(=S)Nc2ccc(S(N)(=O)=O)cc2)c(OC)c1	CAL PDZ FP-2 37
CC(CCC(=O)O)C1CC[C@@]2(C)C3C(=O)CC4C(C)(C)C(O)CC[C@]4(C)C3C(=O)C[C@]12C (stereo not given in full)	none
O=C1C(Cl)=C(N2CCOCC2)C(=O)N1c1ccccc1Cl	Rtt109 HAT inh 161.9 (no result: CAL PDZ FP-1)
CC(=O)NC(=S)Nc1cc(C(=O)O)ccc1Cl	CAL PDZ FP-2 116
CC(C)(C)OC(=O)N1CCC[C@H]1c1nnc(SCc2ccc(Cl)cc2)o1	none
CCOC(=O)c1cnn(-c2ccccc2)c1-n1cccc1	none
CC(NC(=O)c1ccc(Br)o1)c1ccc(-n2ccnc2)cc1 (stereo not given)	CAL PDZ FP-2 35.4
CC(=O)c1cccc(N(C(=O)Cn2nnc3ccccc32)C(C(=O)NC2CCCCC2)c2cn(C)nc2C)c1 (stereo not given)	none
CC1CN(C(=O)c2cc(S(=O)(=O)N3CCCCC3)ccc2Cl)CC(C)O1 (stereo not given)	CAL PDZ FP-2 39
Cc1cc2oc(=O)cc(CN3CCN(C/C=C/c4ccccc4)CC3)c2cc1O	dFosB act 25
N/C(=N\OC(=O)CCCOc1ccccc1)c1cccc([N+](=O)[O-])c1	none
Cc1cc([N+](=O)[O-])nn1CC(=O)N(C)C1CCCCC1	CAL PDZ FP-2 54.3
COc1ccccc1CC(=O)Nc1cccc2ccccc12	dFosB act inconclusive (no result: CAL PDZ FP-2)
Cc1cc(C)cc(NC(=O)Cn2nnc(C(=O)NCCc3ccccc3)c2N)c1	dFosB act 82.9
O=S(=O)(NC1=NCCC1)c1ccc(F)cc1F	none
O=C(CCc1ccccc1)Nc1nncs1	none (no result: CAL PDZ FP-1)
Cc1cccc(-n2cnc3c(sc4nc(N5CCOCC5)c5c(c43)CCCC5)c2=O)c1	CAL PDZ FP-2 60
